According to ChEMBL document CHEMBL4680111, “Target Validation and Identification of Novel Boronate Inhibitors of the Plasmodium falciparum Proteasome” (J Med Chem, 2018):
Activity calls are given as the source filed them. The rule behind the calls is not given here.

Assays:
[1] = target: T1, Proteasome Macropain subunit MB1 (Homo sapiens, UniProt P28074); assay: Binding affinity to human 20S constitutive proteasome beta 5 subunit assessed as equilibrium constant using fluorogenic peptide Ac-WLA-AMC as substrate in presence of PA28alpha by fluorescence based microplate reader assay
T1 sequence (P28074 whole entry): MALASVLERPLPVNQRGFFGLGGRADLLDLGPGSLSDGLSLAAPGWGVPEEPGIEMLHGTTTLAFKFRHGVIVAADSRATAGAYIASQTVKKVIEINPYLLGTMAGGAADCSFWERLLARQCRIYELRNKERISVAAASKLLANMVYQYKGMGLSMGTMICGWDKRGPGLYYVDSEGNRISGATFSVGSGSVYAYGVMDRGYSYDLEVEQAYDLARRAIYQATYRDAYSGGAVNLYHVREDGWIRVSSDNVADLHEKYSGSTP

[2] = Binding affinity to Plasmodium falciparum 20S proteasome beta 2 subunit assessed as equilibrium constant using fluorogenic peptide Ac-WLR-AMC as substrate in presence of PA28alpha by fluorescence based microplate reader assay
[3] = target: T2, Proteasome Macropain subunit MB1 (Homo sapiens) (UniProt P28074); assay: Binding affinity to human 20S constitutive proteasome beta 5 subunit assessed as half-life using fluorogenic peptide Ac-WLA-AMC as substrate in presence of PA28alpha by fluorescence based microplate reader assay
T2 sequence (whole entry): T1 sequence (P28074 whole entry)

Plasmodium falciparum = assay: Binding affinity to Plasmodium falciparum 20S proteasome beta 5 subunit assessed as half-life using fluorogenic peptide Ac-WLA-AMC as substrate in presence of PA28alpha by fluorescence based microplate reader assay
[4] = target: T2, Proteasome Macropain subunit MB1 (Homo sapiens); assay: Inhibition of human 20S constitutive proteasome beta 5 subunit assessed as inhibition of BMV037 probe labeling at 10 uM incubated for 1 hr by SDS-PAGE analysis
Summary of the method: (§1)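 Purified human constitutive 20S (20 nM) was treated with compound at 37°C for 1 h, then labelled with 10 µM BMV037 at 37°C for 2 h. Samples were run on 10% Bis-Tris gel with MOPS buffer, and active subunits were detected by Cy5 fluorescence scan.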

[5] = target: T2, Proteasome Macropain subunit MB1 (Homo sapiens); assay: Inhibition of human 20S constitutive proteasome beta 5 subunit assessed as inhibition of BMV037 probe labeling at 1 uM incubated for 1 hr by SDS-PAGE analysis; summary of the method: as §1

Compound `CC(C)C[C@H](NC(=O)[C@H](Cc1ccccc1)NC(=O)Cc1ccc(O)cc1)B(O)O` has a Ki [1] of 0.13 nM, a Ki [2] of 6.4 nM and a T1/2 [3] of 1.77 h. For the same compound, the T1/2 (Plasmodium falciparum) was 1.08 h.
For `CC(=O)N1CCC[C@@H]1C(=O)N[C@@H](C)C(=O)N[C@@H](Cc1ccccc1)B(O)O`, the inhibition [4] was “inactive”.
With `Cc1ccc(S(=O)(=O)N[C@@H](CC(=O)NCC(C)(C)C)C(=O)N[C@@H](Cc2ccccc2)C(=O)N[C@@H](CC(C)C)B(O)O)cc1` the inhibition [5] was “inactive”.
